HCT116 bCat-KO – beta-catenin-lacking colon tumor cell growth suppression; HCT116 beta-catenin knockout viability, CellTiter-Glo, 60 h; hits give low values; viability, % at 10 µM; 140,000 compounds, 1.5% hits;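 active means viability at or under a set limit, the compound median less 4 SD, cut at about 6% in these data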
HUVEC prolif 384 – inhibitors of human endothelial cell proliferation; 86,000 compounds, 1.1% hits; HUVEC proliferation, CellTiter-Glo luminescence, 72 h; hits give low values; viability, % at 10 µM (by protocol); AID 648;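 active means viability at or below 30%; inactive means viability above 30%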
H69AR inhibit – growth inhibitors of human H69AR lung tumor cells; H69AR lung tumor viability, ATP luminescence, 72 h; hits give low values; viability, % at 10 µM; 85,000 compounds, 6% hits; AID 598;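 active means viability at or below 40%; inactive means viability above 40%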;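 further: multidrug resistant small cell line overexpressing MRP-1 efflux transporter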
HCT116 PTEN-null – growth suppressors of cells with PTEN tumor suppressor deletion; AID 827; HCT116 PTEN-null viability, CellTiter-Glo, 60 h; hits give low values; 140,000 compounds, 1.2% hits; viability, % at 10 µM;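 active means viability at or below a set limit, 4 SD under the median of all tested compounds, cut at about 3.7% in these data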;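 further: PTEN knockout HCT116 line with beta catenin targeted HCT116 as companion control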
Lung fibro prol – blocks proliferation of human lung fibroblasts; LL 47 human lung fibroblast viability, ATP luminescence; hits give low values; viability, % at 10 µM; 85,000 compounds, 1.1% hits;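 active means viability at or below 50% in the single dose screen; inactive means viability above 50%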;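 further: compound exposure lasted 72 h before the ATP readout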
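Signal: luminescent ATP detection, CellTiter-Glo; assay system: LL 47 human lung fibroblasts; input: 1,150 cells/well; incubation: overnight cell rest, 72 h compound treatment at 37 °C; measure: % viability versus median cells-only luminescence; medium: IMEM growth medium with 15% fetal bovine serum; dosing: compound addition at 0.1% DMSO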
Each line names hits and unclear results; the compound was inactive in the other large screens. The full list was thinned out, with hits kept by preference.

Cc1ccc(NC2=C(Cl)C(=O)c3ccccc3C2=O)cc1	HCT116 bCat-KO 0.9, HCT116 PTEN-null 0.8 (no result: HUVEC prolif 384, H69AR inhibit, Lung fibro prol)
COc1cc2c(-c3ccc(O)cc3)nc3c(c(C)nn3-c3ccccc3)c2cc1OC	HCT116 bCat-KO 1.0, HCT116 PTEN-null 1.2 (no result: HUVEC prolif 384, H69AR inhibit, Lung fibro prol)
COc1cccc(C2=CC(c3ccc(OC)c(OC)c3OC)n3nnnc3N2)c1 (stereo unspecified)	H69AR inhibit 7.6
c1ccc2c(c1)[nH]c1c(NCC3CCCO3)ncnc12 (stereo unspecified)	none
CCN(CC)S(=O)(=O)c1cccc(-c2nnc(SCCCC(=O)c3ccccc3)o2)c1	H69AR inhibit 32
Cc1nn2c(NCCCN(C)C)c3c(nc2c1-c1ccccc1)CCC3	HCT116 bCat-KO 2.4, H69AR inhibit 6.6, HCT116 PTEN-null 1.7, Lung fibro prol 10
CC(C)Sc1nc(-c2cccs2)nc2c1c(=O)n(C)c(=O)n2C	H69AR inhibit 19 (no result: HCT116 bCat-KO, HCT116 PTEN-null)
N#C/C(C(=O)NCc1ccccc1)=C1/SC(Cc2ccc(Cl)cc2)C(=O)N1c1ccccc1 (stereo unspecified)	none (no result: HUVEC prolif 384, H69AR inhibit, Lung fibro prol)
C=CCOC(=O)C1=C(C)NC(SC)=C(C#N)C1c1cccs1 (stereo unspecified)	H69AR inhibit 20.0
O=C(N/N=C/c1ccc([N+](=O)[O-])s1)c1cccnc1	HCT116 bCat-KO 3.3, HCT116 PTEN-null 2.8 (no result: HUVEC prolif 384, H69AR inhibit, Lung fibro prol)
Cc1ccc(O)c(N=NC2=C(O)CC(C)(C)CC2=O)c1	HCT116 bCat-KO 4.4 (no result: HUVEC prolif 384, H69AR inhibit, Lung fibro prol)
Cc1ccc(Sc2nc([N+](=O)[O-])nn2C)cc1	none (no result: HUVEC prolif 384, H69AR inhibit, Lung fibro prol)
CCN(CC)c1ccc2c(c1)OC(N)=C(C#N)C2c1cccnc1 (stereo unspecified)	none (no result: HUVEC prolif 384, H69AR inhibit, Lung fibro prol)
Cn1c(=O)c2c(ncn2CC(COCc2ccc(Cl)cc2)OCc2ccc(Cl)cc2)n(C)c1=O (stereo unspecified)	H69AR inhibit 35
N#CC1=C(N)Oc2cc(N)ccc2C1c1ccc(F)cc1 (stereo unspecified)	H69AR inhibit 14
Cc1ccc(C(=O)c2cc(C)sc2NC(=O)CN2CCN(C(=O)c3ccco3)CC2)cc1	H69AR inhibit 28
CCN(CC)S(=O)(=O)c1ccc(N2CCOCC2)c(NC(=O)CC23CC4CC(CC(Br)(C4)C2)C3)c1	none (no result: HUVEC prolif 384, H69AR inhibit, Lung fibro prol)
Oc1nc(Nc2cccc(Cl)c2)sc1/C=C1\C=Nc2ccccc21	none (no result: HUVEC prolif 384, H69AR inhibit, Lung fibro prol)
Cc1oc(-c2cccc(Cl)c2)nc1CN1CCC(C(=O)N2CCN(c3ccccc3F)CC2)CC1	HUVEC prolif 384 16, H69AR inhibit 5.8 (no result: HCT116 bCat-KO, HCT116 PTEN-null)
CCOC(=O)Cc1csc(NC(=O)c2ccc3c(c2)OCO3)n1	none
CC(C)N(C(=O)COC(=O)CNC(=O)c1ccc(Br)cc1)c1ccccc1	none (no result: HUVEC prolif 384, H69AR inhibit, Lung fibro prol)
COc1ccc(CC2(C)OC(c3ccccc3)=NN2C(C)=O)cc1 (stereo unspecified)	none (no result: HUVEC prolif 384, H69AR inhibit, Lung fibro prol)
CC(C)Nc1nnc(Sc2ccc(Cl)cc2[N+](=O)[O-])s1	none (no result: HUVEC prolif 384, H69AR inhibit, Lung fibro prol)
C#CCSc1nnc(-c2cccc3ccccc23)o1	H69AR inhibit 21 (no result: HCT116 bCat-KO, HCT116 PTEN-null)
O=C(Nc1ccc2nc(-c3ccc(Br)o3)[nH]c2c1)c1cccs1	H69AR inhibit 38
CCOC(=O)CSC1=C(C#N)C(c2ccccc2OC)CC(=O)N1 (stereo unspecified)	H69AR inhibit 25
COc1ccc2c(c1)OC1(C)CC2C(C(=O)c2ccccc2OC)C(=O)N1 (stereo unspecified)	H69AR inhibit 33
CCOC(=O)c1c(NC(=O)c2ccc(N3C(=O)[C@@H]4[C@H](C3=O)[C@H]3C=C[C@@H]4C3)cc2)sc2c1CCCC2	none (no result: HUVEC prolif 384, H69AR inhibit, Lung fibro prol)
CCc1c(C)nc2cc(-c3ccc(OC)c(OC)c3)nn2c1N1CCCC1	H69AR inhibit 38
CC1(C)Cc2nc3sc4c(N(CCO)CCO)ncnc4c3cc2CO1	none (no result: HUVEC prolif 384, H69AR inhibit, Lung fibro prol)
CN(CCO)c1nc(N)c2c(N)nc3c(c2c1C#N)CC(=O)N3C1CCCC1	H69AR inhibit 31
CCn1c(SCC(=O)O)nnc1-c1ccc2[nH]c(C)c(C)c2c1	none (no result: HUVEC prolif 384, H69AR inhibit, Lung fibro prol)
O=C(CCNc1cc(Cl)cc(Cl)c1)c1ccco1	none
COc1ccc(-n2c(C(C)(C)C)csc2=Nc2c(C)n(C)n(-c3ccccc3)c2=O)cc1	none (no result: HUVEC prolif 384, H69AR inhibit, Lung fibro prol)
CC(=O)Cc1nsc(NC(=O)c2ccc(-c3cccc(C(F)(F)F)c3)o2)n1	H69AR inhibit 21
CCOC(=O)c1c(NC(C)=O)sc2c(OC)cccc12	none
CCN(CC)S(=O)(=O)c1cccc(-c2nnc(SCc3nc4ccccc4s3)o2)c1	H69AR inhibit 35
CCOC(=O)c1sc(NC(=O)CSc2nnnn2-c2ccc(C)cc2C)nc1C	HUVEC prolif 384 25
CCOC(=O)C1=C(N)n2c(s/c(=C\c3cccs3)c2=O)=C(C(=O)OCC)C1c1cccs1 (stereo unspecified)	H69AR inhibit 29
Cc1nn(-c2ccccc2)c(C)c1/C=N/NC(=O)CSc1nc2ccccc2c(=O)n1-c1ccc(Br)cc1	HCT116 bCat-KO 1.1, HCT116 PTEN-null 1.1 (no result: HUVEC prolif 384, H69AR inhibit, Lung fibro prol)
CCCCn1c(N)c(-c2nc3ccccc3o2)c2c([N+](=O)[O-])nn(C)c(=O)c21	none (no result: HUVEC prolif 384, H69AR inhibit, Lung fibro prol)
C[N+](C)(C)c1ccc(/C=N/Nc2nc(Cl)c(C#N)c(Cl)c2Cl)cc1	none (no result: HUVEC prolif 384, H69AR inhibit, Lung fibro prol)
CCCn1c(C)nc2c(c1=O)c1nc3ccccc3nc1n2CCC1=CCCCC1	H69AR inhibit 13
CCOc1cc2nc(-c3ccc(OC)c(OC)c3)nc(N3CCOCC3)c2cc1OC	HUVEC prolif 384 6.9, H69AR inhibit 33
CCN(CC)S(=O)(=O)c1ccc(S(=O)(=O)Nc2ccc3c(c2)oc2ccccc23)cc1	H69AR inhibit 33
CCOc1ccc(C(=O)N/N=C/c2cccc3cccnc23)cc1	none (no result: HUVEC prolif 384, H69AR inhibit, Lung fibro prol)
CC(CCc1ccccc1)NC(=O)COC(=O)c1cccc2ccccc12 (stereo unspecified)	none (no result: HUVEC prolif 384, H69AR inhibit, Lung fibro prol)
C/C(CC(C)(C)C1CCCCC1)=N\NC(N)=S	HCT116 bCat-KO 4.6, H69AR inhibit 24
COc1ccc(NC(=O)COn2nnc3ccc(Cl)cc32)cc1OC	H69AR inhibit 39
O=C(Nc1ccc(O)c(-c2nc3ccccc3s2)c1)c1cc(=O)c2ccccc2o1	none (no result: HUVEC prolif 384, H69AR inhibit, Lung fibro prol)
COc1ccccc1C(=O)N/N=C/c1cnc2ccccc2n1	none (no result: HUVEC prolif 384, H69AR inhibit, Lung fibro prol)
CCn1c(SCC(=O)Nc2cc(C)on2)nc2sc3c(c2c1=O)CCCC3	H69AR inhibit 7.1, HCT116 PTEN-null 2.3, Lung fibro prol 15
C/C(CCC12CC3CC(CC(C3)C1)C2)=N\NC(N)=S	H69AR inhibit 13
O=C(CSc1nnc(-c2ccncc2)o1)NC1C2CC3CC(C2)CC1C3 (stereo unspecified)	none (no result: HUVEC prolif 384, H69AR inhibit, Lung fibro prol)
CCN1CCc2nc(NC(=O)c3ccccc3)sc2C1	none (no result: HUVEC prolif 384, H69AR inhibit, Lung fibro prol)
O=C(CCSc1ccccc1)Nc1ccc(OCc2ccccc2)cc1	none (no result: HUVEC prolif 384, H69AR inhibit, Lung fibro prol)
CCOC(=O)C1CCCN(C(=O)C2CCN(Cc3nc(-c4ccc(Cl)cc4)oc3C)CC2)C1 (stereo unspecified)	none (no result: HCT116 bCat-KO, HCT116 PTEN-null)
Cc1cc2nc(C)n(CCCNC(=O)Nc3ccc(C#N)cc3)c2cc1C	none
O=C(Nc1ccc(Cl)cc1)c1cnc(-c2ccccc2)nc1-c1ccccc1	HCT116 bCat-KO 0.9, HCT116 PTEN-null 2.7 (no result: HUVEC prolif 384, H69AR inhibit, Lung fibro prol)
CCCOC(=O)CSC1=C(C#N)C(c2ccc3c(c2)OCO3)CC(=O)N1 (stereo unspecified)	H69AR inhibit 23

Compound activity as filed in PubChem.
